{"data": "Experimental data from different studies", "target": "NUAK family SNF1-like kinase 2 (NUAK2, Homo sapiens, UniProt Q9H093)", "One construct used (Q9H093 1-628)": "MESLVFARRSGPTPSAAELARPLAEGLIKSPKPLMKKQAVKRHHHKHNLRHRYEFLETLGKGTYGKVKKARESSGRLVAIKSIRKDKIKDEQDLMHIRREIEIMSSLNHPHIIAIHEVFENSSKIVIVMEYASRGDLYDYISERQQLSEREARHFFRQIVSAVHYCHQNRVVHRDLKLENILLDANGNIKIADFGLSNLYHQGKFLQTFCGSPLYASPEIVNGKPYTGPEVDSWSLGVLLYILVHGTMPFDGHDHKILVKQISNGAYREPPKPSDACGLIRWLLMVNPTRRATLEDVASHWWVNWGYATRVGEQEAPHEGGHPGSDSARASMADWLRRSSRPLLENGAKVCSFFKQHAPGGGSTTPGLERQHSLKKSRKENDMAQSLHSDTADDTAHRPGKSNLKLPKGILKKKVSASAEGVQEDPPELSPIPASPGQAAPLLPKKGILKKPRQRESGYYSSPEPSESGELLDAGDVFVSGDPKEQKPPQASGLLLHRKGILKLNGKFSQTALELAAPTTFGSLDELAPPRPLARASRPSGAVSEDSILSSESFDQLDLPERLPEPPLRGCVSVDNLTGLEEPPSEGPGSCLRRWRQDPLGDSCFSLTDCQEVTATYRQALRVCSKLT", "note": "Each line is one published result; the experiments were not run side by side."}
{"SMILES": "O=C(c1ccc(Nc2ncc(Cl)c(-c3cc4ccccc4s3)n2)cc1)N1CCC(N2CCCC2)CC1", "assay": "binding, competition with immobilised ligand", "conditions": "1 µM", "remaining binding [%]": 0.8}
{"SMILES": "O=C(NCC1CCOCC1)c1n[nH]cc1NC(=O)c1c(F)cccc1F", "assay": "binding, competition with immobilised ligand", "conditions": "1 µM", "remaining binding [%]": 70}
{"SMILES": "CC(C)(C)c1ccc(-c2nc(CBr)nn2-c2cccc(O)c2)cc1", "assay": "cell-free assay, competition with immobilised ligand", "conditions": "10 µM", "remaining binding [%]": 74}
{"SMILES": "C[C@@H]1CCN(c2nccc(-c3cnn4ncccc34)n2)C1", "assay": "binding", "conditions": "1 µM", "remaining binding [%]": 74}
{"SMILES": "CO[C@@H](C)c1c(Nc2ccc([C@@H](N(C)C(=O)C3CCS(=O)(=O)CC3)C(F)(F)F)cc2)cnc2cc(Cl)nn12", "assay": "cell-free assay, competition with immobilised ligand", "conditions": "1 µM", "remaining binding [%]": 100}
{"SMILES": "COc1cnc(Nc2cccc(S(N)(=O)=O)c2)nc1N1CCN(c2ccccc2)CC1", "assay": "binding, competition with immobilised ligand", "conditions": "1 µM", "remaining binding [%]": 62}
{"SMILES": "C[C@@H]1CN(c2ccc3ncc(-c4ccc5[nH]nc(C6CC6)c5c4)n3n2)C[C@H](C)O1", "assay": "binding, competition with immobilised ligand", "conditions": "0.5 µM", "remaining binding [%]": 58}
{"SMILES": "F[C@@H]1CCN(c2nccc(-c3cnn4ncccc34)n2)C1", "assay": "binding", "conditions": "1 µM", "remaining binding [%]": 88}
{"SMILES": "Cc1c(NC(=O)c2cc(C(N)=O)nc3cc(F)ccc23)c(C(F)(F)F)nn1Cc1ccc(C#N)cc1", "assay": "cell-free assay, competition with immobilised ligand", "conditions": "1 µM", "remaining binding [%]": 83}
{"SMILES": "COc1cnc(Nc2cccc(S(N)(=O)=O)c2)nc1N1CCN(c2ccccc2)C(=O)C1", "assay": "binding, competition with immobilised ligand", "conditions": "1 µM", "remaining binding [%]": 54}
{"SMILES": "CN(C)c1nccc(-c2cnn3ncccc23)n1", "assay": "binding", "conditions": "1 µM", "remaining binding [%]": 100}
{"SMILES": "CCN1CCN(Cc2ccc(C(=O)Nc3ccc(C)c(Oc4ccc5c(c4)CC(=O)N5)c3)cc2C(F)(F)F)CC1", "assay": "binding, competition with immobilised ligand", "conditions": "1 µM", "remaining binding [%]": 100}
{"SMILES": "CN(C)c1ncc(F)c(-c2cnn3ncccc23)n1", "assay": "binding", "conditions": "1 µM", "remaining binding [%]": 80}
{"SMILES": "Cn1cc(Cl)c2c(Oc3c(F)cc(Nc4cc(Cl)nc(N)n4)cc3F)ccnc21", "assay": "cell-free assay, competition with immobilised ligand", "conditions": "0.1 µM", "remaining binding [%]": 85}
{"SMILES": "O=C(c1ccc(Nc2ncc(Cl)c(-c3ccc(Cl)s3)n2)cc1)N1CCC(N2CCCC2)CC1", "assay": "binding, competition with immobilised ligand", "conditions": "1 µM", "remaining binding [%]": 0.4}
{"SMILES": "Nc1c(C(=O)NCc2ccc(C(=O)NCCCC3CCCCC3)cc2)cnn1-c1ccccc1", "assay": "cell-free assay, competition with immobilised ligand", "conditions": "0.1 µM", "remaining binding [%]": 100}
{"SMILES": "N[C@H]1CCN(c2nccc(-c3cnn4ncccc34)n2)C1", "assay": "binding", "conditions": "1 µM", "remaining binding [%]": 100}
{"SMILES": "CNCc1ccccc1-c1csc([C@H](C)Nc2nc(C)nc3cc(OC)c(OC)cc23)c1", "assay": "cell-free assay, competition with immobilised ligand", "conditions": "1 µM", "remaining binding [%]": 100}
{"SMILES": "O=C(NCCCN1CCOCC1)c1ccc(Nc2nccc(-c3cc4ccccc4s3)n2)cc1", "assay": "binding, competition with immobilised ligand", "conditions": "1 µM", "remaining binding [%]": 26}
{"SMILES": "CN(CCCC(F)(F)F)c1nccc(-c2cnn3ncccc23)n1", "assay": "binding", "conditions": "1 µM", "remaining binding [%]": 92}
{"SMILES": "c1cncc(-c2cccc(Nc3nccc(NC4CCCCC4)n3)c2)c1", "assay": "binding, competition with immobilised ligand", "conditions": "10 µM", "remaining binding [%]": 17}
{"SMILES": "COc1cc(-c2cn(C3CCc4ccccc4N(CC(F)(F)F)C3=O)nn2)ccc1-n1ccc(C)n1 (stereo not shown)", "assay": "cell-free assay, competition with immobilised ligand", "conditions": "1 µM", "remaining binding [%]": 88}
